Calls of active or inactive are those of the source. No cut-off for these calls is given here.
System: not listed separately
Test: Evaluated for the pKa value.
Type: physicochemical
Conditions: not given
How it was run: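 Hydrochloride salt titrated to determine the pKa of the ammonium ion. Values for related analogues were estimated by extrapolating the pKa values of the corresponding dimethyl ethers.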

Structure (SMILES)	pKa
NC1CCc2cc(O)c(O)cc2C1 (stereo not given)	9.84
COc1cc2c(cc1OC)NC(N)=NC2	11.1
NC1CCc2c(ccc(O)c2O)C1 (stereo not given)	9.84
NC1=NCc2cc(O)c(O)cc2N1	12
NCCc1ccc(O)c(O)c1 [DOPAMINE]	9.84

System: Canis familiaris
Test: Evaluated for the percentage vasodilation in the renal artery produced by 3000 nmol administered intra-arterially; NA is No Antagonistic activity
Type: functional, organism-based
Conditions: Canis lupus familiaris
How it was run: (§1)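 Anesthetized dogs fitted with an electromagnetic flow probe on the renal artery; a bent 25-gauge needle was inserted proximally into the artery for dosing. Phenoxybenzamine, 5 mg/kg ia, was infused first. A dopamine dose-response curve (11.75, 47, 188 nmol/dog) was run, then rising doses of test agent up to 3000 nmol were injected intra-arterially, each in 0.2 mL.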

Structure (SMILES)	Vasodilation
CN(C)C1=NCc2c(ccc(O)c2O)N1	inactive
NC1=NCc2c(ccc(O)c2O)N1	inactive
CCCN(CCC)C1=NCc2c(ccc(O)c2O)N1	inactive
CN(C)C1=NCc2cc(O)c(O)cc2N1	inactive
NC1CCc2c(ccc(O)c2O)C1 (stereo not given)	inactive
CN(C)C1CCc2c(ccc(O)c2O)C1 (stereo not given)	inactive
CNC1=NCc2c(ccc(O)c2O)N1	inactive

System: Canis familiaris
Test: Evaluated for the percentage vasodilation in the renal artery produced by 3000 nmol administered intra-arterially.
Type: functional, Canis lupus familiaris
Conditions: not given
How it was run: as §1

Structure (SMILES)	Vasodilation [%]
CCCN(CCC)C1=NCc2cc(O)c(O)cc2N1	50
NC1=NCc2cc(O)c(O)cc2N1	50
CNC1=NCc2cc(O)c(O)cc2N1	50

Source: ChEMBL document CHEMBL1122076, “Synthesis of 2-(alkylamino)-5,6- and -6,7-dihydroxy-3,4-dihydroquinazolines and evaluation as potential dopamine agonists” (J Med Chem, 1982)
